Experimental data: publication PMC7145530 (Nucleic Acids Research, 2019)
Where two headings read alike, the source gives them in different places.

Legend:
ALKBH3 [1] = target: T1, ALKBH3 (Homo sapiens, UniProt Q96Q83); experiment: Demethylation assay by direct detection of formaldehyde; assay type: biochemical; conditions: ferrozine 1 mM or succinate 5 mM; ALKBH3 0.2 μM, RAD51C 4.0 μM
T1 sequence (Q96Q83 1-286): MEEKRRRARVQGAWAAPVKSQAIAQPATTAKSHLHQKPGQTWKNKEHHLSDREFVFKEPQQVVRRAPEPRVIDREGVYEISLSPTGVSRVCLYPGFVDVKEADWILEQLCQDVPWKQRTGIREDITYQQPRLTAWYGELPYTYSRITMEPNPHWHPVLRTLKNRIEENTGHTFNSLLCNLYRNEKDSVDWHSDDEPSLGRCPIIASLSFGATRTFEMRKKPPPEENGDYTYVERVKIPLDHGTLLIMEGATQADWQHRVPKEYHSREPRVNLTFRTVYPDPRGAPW

ALKBH3 [2] = target: T1, ALKBH3; experiment: Isothermal titration calorimetry; assay type: binding; conditions: ITC, 25°C; 1 mM peptide into 15 μM ALKBH3
ALKBH2 = experiment: Yeast two-hybrid with ALKBH2; assay type: binding, human; conditions: strain pJ69-4A; growth on dropout plates and lacZ reporter
Outline: (§1)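 Full-length ALKBH2 or ALKBH3 fused to Gal4 binding domain (pGBKT7) was co-transformed with Gal4 activation domain (pACT2) fusions of RAD51, RAD51B, RAD51C, RAD51D, XRCC2 or XRCC3, or empty vectors. Transformants were selected on SD -Leu -Trp plates at 30°C for 2–3 days, then spotted on -His (triple) or -His -Ade (quadruple) dropout plates. lacZ was scored qualitatively by X-gal filter assay.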

ALKBH3 [3] = target: T1, ALKBH3; experiment: Yeast two-hybrid with ALKBH3; assay type: binding; conditions: strain pJ69-4A; growth on dropout plates and lacZ reporter
Outline: as §1

RAD51C = experiment: Yeast two-hybrid of ALKBH3 fragments with RAD51C; assay type: binding, human; conditions: ALKBH3 fragments (pGBKT7) with pACT2-RAD51C
Outline: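 Yeast co-transformed with Gal4 binding-domain (pGBKT7) and activation-domain constructs were plated on SD −Leu −Trp at 30°C for 2–3 days. HIS and ADE2 reporters were scored by spotting onto −Leu −Trp −His or −Leu −Trp −His −Ade plates. lacZ was checked qualitatively by X-gal filter assay.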

[4] = target: T2, His-tagged RAD51C (HIS-RAD51C) (human, UniProt O43502 1-376); experiment: pull-down
T2 sequence (looked up): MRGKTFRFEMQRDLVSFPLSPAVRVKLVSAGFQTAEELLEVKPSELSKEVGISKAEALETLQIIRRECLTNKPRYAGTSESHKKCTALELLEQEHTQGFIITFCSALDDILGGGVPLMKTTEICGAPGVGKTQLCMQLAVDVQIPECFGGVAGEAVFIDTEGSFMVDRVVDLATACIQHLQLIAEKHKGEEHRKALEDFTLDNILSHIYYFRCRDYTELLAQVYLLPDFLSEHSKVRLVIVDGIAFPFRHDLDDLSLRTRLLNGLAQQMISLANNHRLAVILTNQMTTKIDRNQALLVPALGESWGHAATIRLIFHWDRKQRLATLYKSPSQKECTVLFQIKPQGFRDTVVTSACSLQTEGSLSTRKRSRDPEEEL

ALKBH3 [5] = target: T1, ALKBH3; conditions: ssDNA substrate; cited from earlier work
ALKBH3 [6] = target: T1, ALKBH3; experiment: Steady-state; assay type: biochemical; conditions: 3′-tailed DNA 0.6–9.6 μM, ALKBH3 0.2 μM, RAD51C or RAD51CΔ42–52 4 μM, FDH-coupled
[7] = target: T3, ALKBH3 protein (recombinant, used for ITC) (human, UniProt Q96Q83 1-286); experiment: ITC
T3 sequence (looked up): T1 sequence (Q96Q83 1-286)

## O=S(=O)([O-])c1ccc(-c2nnc(-c3ccccn3)nc2-c2ccc(S(=O)(=O)[O-])cc2)cc1.[Na+].[Na+] [ferrozine, reference compound]
ALKBH3 [1]
  inhibition of ALKBH3 with RAD51C present: presence of RAD51C could not alleviate the inhibitory effect of ferrozine and succinate

## O=C(O)CCC(=O)O [succinate, reference compound]
ALKBH3 [1]
  inhibition of ALKBH3 with RAD51C present: presence of RAD51C could not alleviate the inhibitory effect of ferrozine and succinate

## QTAEELLEV [p33–41]
ALKBH3 [2]
  binding to ALKBH3: failed to bind ALKBH3 under these conditions

## RAD51: human recombinase RAD51
ALKBH2
  yeast two-hybrid interaction with ALKBH2: could not detect any interaction
ALKBH3 [3]
  yeast two-hybrid interaction with ALKBH3: not with RAD51

B1: RAD51CΔ19–32 (protein)
chain: MRGKTFRFEMQRDLVSFPQTAEELLEVKPSELSKEVGISKAEALETLQIIRRECLTNKPRYAGTSESHKKCTALELLEQEHTQGFIITFCSALDDILGGGVPLMKTTEICGAPGVGKTQLCMQLAVDVQIPECFGGVAGEAVFIDTEGSFMVDRVVDLATACIQHLQLIAEKHKGEEHRKALEDFTLDNILSHIYYFRCRDYTELLAQVYLLPDFLSEHSKVRLVIVDGIAFPFRHDLDDLSLRTRLLNGLAQQMISLANNHRLAVILTNQMTTKIDRNQALLVPALGESWGHAATIRLIFHWDRKQRLATLYKSPSQKECTVLFQIKPQGFRDTVVTSACSLQTEGSLSTRKRSRDPEEEL
modifications: left off: Gal4 activation domain, end not stated, kept
ALKBH3 [3]
  yeast two-hybrid interaction with ALKBH3: remained unaffected

B2: RAD51CΔ1–18 (protein)
chain: LSPAVRVKLVSAGFQTAEELLEVKPSELSKEVGISKAEALETLQIIRRECLTNKPRYAGTSESHKKCTALELLEQEHTQGFIITFCSALDDILGGGVPLMKTTEICGAPGVGKTQLCMQLAVDVQIPECFGGVAGEAVFIDTEGSFMVDRVVDLATACIQHLQLIAEKHKGEEHRKALEDFTLDNILSHIYYFRCRDYTELLAQVYLLPDFLSEHSKVRLVIVDGIAFPFRHDLDDLSLRTRLLNGLAQQMISLANNHRLAVILTNQMTTKIDRNQALLVPALGESWGHAATIRLIFHWDRKQRLATLYKSPSQKECTVLFQIKPQGFRDTVVTSACSLQTEGSLSTRKRSRDPEEEL
modifications: left off: Gal4 activation domain, end not stated, kept
ALKBH3 [3]
  yeast two-hybrid interaction with ALKBH3: remained unaffected

B3: RAD51C-NTD: NTD consisting of 1–66 amino acid residues (protein)
chain: MRGKTFRFEMQRDLVSFPLSPAVRVKLVSAGFQTAEELLEVKPSELSKEVGISKAEALETLQIIRR
modifications: left off: Gal4 activation domain, end not stated, kept
ALKBH3 [3]
  yeast two-hybrid interaction with ALKBH3: robust interaction

B4: RAD51CΔ53–66 (protein)
chain: MRGKTFRFEMQRDLVSFPLSPAVRVKLVSAGFQTAEELLEVKPSELSKEVGIECLTNKPRYAGTSESHKKCTALELLEQEHTQGFIITFCSALDDILGGGVPLMKTTEICGAPGVGKTQLCMQLAVDVQIPECFGGVAGEAVFIDTEGSFMVDRVVDLATACIQHLQLIAEKHKGEEHRKALEDFTLDNILSHIYYFRCRDYTELLAQVYLLPDFLSEHSKVRLVIVDGIAFPFRHDLDDLSLRTRLLNGLAQQMISLANNHRLAVILTNQMTTKIDRNQALLVPALGESWGHAATIRLIFHWDRKQRLATLYKSPSQKECTVLFQIKPQGFRDTVVTSACSLQTEGSLSTRKRSRDPEEEL
modifications: left off: Gal4 activation domain, end not stated, kept
ALKBH3 [3]
  yeast two-hybrid interaction with ALKBH3: remained unaffected

B5: RAD51CΔ33–41 (protein)
chain: MRGKTFRFEMQRDLVSFPLSPAVRVKLVSAGFKPSELSKEVGISKAEALETLQIIRRECLTNKPRYAGTSESHKKCTALELLEQEHTQGFIITFCSALDDILGGGVPLMKTTEICGAPGVGKTQLCMQLAVDVQIPECFGGVAGEAVFIDTEGSFMVDRVVDLATACIQHLQLIAEKHKGEEHRKALEDFTLDNILSHIYYFRCRDYTELLAQVYLLPDFLSEHSKVRLVIVDGIAFPFRHDLDDLSLRTRLLNGLAQQMISLANNHRLAVILTNQMTTKIDRNQALLVPALGESWGHAATIRLIFHWDRKQRLATLYKSPSQKECTVLFQIKPQGFRDTVVTSACSLQTEGSLSTRKRSRDPEEEL
modifications: left off: Gal4 activation domain, end not stated, kept
ALKBH3 [3]
  yeast two-hybrid interaction with ALKBH3: partially affected

B6: ΔNTD: remaining amino acid residues (67–376) of RAD51C (protein)
chain: ECLTNKPRYAGTSESHKKCTALELLEQEHTQGFIITFCSALDDILGGGVPLMKTTEICGAPGVGKTQLCMQLAVDVQIPECFGGVAGEAVFIDTEGSFMVDRVVDLATACIQHLQLIAEKHKGEEHRKALEDFTLDNILSHIYYFRCRDYTELLAQVYLLPDFLSEHSKVRLVIVDGIAFPFRHDLDDLSLRTRLLNGLAQQMISLANNHRLAVILTNQMTTKIDRNQALLVPALGESWGHAATIRLIFHWDRKQRLATLYKSPSQKECTVLFQIKPQGFRDTVVTSACSLQTEGSLSTRKRSRDPEEEL
modifications: left off: Gal4 activation domain, end not stated, kept
ALKBH3 [3]
  yeast two-hybrid interaction with ALKBH3: completely abrogated the interaction

B7: ALKBH3 (amino acids 175–286): C-terminal segment of ALKBH3 (protein)
chain: SLLCNLYRNEKDSVDWHSDDEPSLGRCPIIASLSFGATRTFEMRKKPPPEENGDYTYVERVKIPLDHGTLLIMEGATQADWQHRVPKEYHSREPRVNLTFRTVYPDPRGAPW
modifications: left off: Gal4 DNA-binding domain, end not stated, kept
RAD51C
  yeast two-hybrid interaction with RAD51C: interacted with RAD51C

B8: GST-ALKBH3 fusion protein (natural protein, human, UniProt Q96Q83 1-286, looked up)
chain: T1 sequence (Q96Q83 1-286)
[4]
  binding result: binds

B9: ALKBH3: human oxidative demethylase ALKBH3, tag-less recombinant (protein)
chain: T1 sequence (Q96Q83 1-286)
modifications: left off: Gal4 DNA-binding domain, end not stated, kept
ALKBH3 [5]
  Km: 1.9 µM
  kcat/KM: 14500 M⁻¹ s⁻¹
ALKBH3 [6]
  Km: 1.4 µM

## KPSELSKEVGI [synthetic peptide p42–52 of RAD51C]
[7]
  Kd: 4 µM
  stoichiometry N: 1
